GASC1 inh: inhibitors of human demethylase GASC-1 KDM4C; Q9H3R0; GST-KDM4C 2-372, H3K9me3 peptide, LANCE TR-FRET; inhibition, % at 12.5 µM; 96,000 compounds, 0.15% hits; AID 720574;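 active = mean replicate inhibition above about 25%, with at least 55% of replicates also reaching it, limit read from the data, passing the limit was not always enough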
Target sequence (Q9H3R0 2-372 limits assumed): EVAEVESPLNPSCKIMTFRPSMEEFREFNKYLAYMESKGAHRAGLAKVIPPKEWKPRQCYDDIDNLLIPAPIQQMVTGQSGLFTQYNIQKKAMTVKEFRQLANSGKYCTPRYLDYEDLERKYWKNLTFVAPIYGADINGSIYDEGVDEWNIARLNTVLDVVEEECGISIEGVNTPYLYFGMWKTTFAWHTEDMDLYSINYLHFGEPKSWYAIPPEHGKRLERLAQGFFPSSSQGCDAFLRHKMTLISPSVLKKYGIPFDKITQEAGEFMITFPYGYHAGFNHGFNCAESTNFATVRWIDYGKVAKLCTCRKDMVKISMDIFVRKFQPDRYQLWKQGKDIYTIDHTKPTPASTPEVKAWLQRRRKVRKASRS
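Test system – GST-tagged GASC-1 (JMJD2C) catalytic fragment, aa 2-372 · Medium – HEPES buffer, pH 7.5, plus ascorbate · Reagent – H3K9me3 peptide with Fe(II)/2OG · Compound – one test concentration per compound · Timing – 30 min reaction, 60 min detection, RT · Technique – TR-FRET with Eu antibody and ULight streptavidin, EDTA stop · Read-out basis – inhibition from TR-FRET ratio decrease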
IDH1 mut inh: inhibitors of human IDH1 R132H. 70,000 compounds, 0.18% hits. O75874. inhibition, % at 10 µM. IDH1 R132H reductase, diaphorase/resazurin fluorescence, 60 min; in the data active = inhibition above about 34%
Of the large screens only hits and unclear results are named; the others gave an inactive call; ! = repeats disagree. A selection: hits, their analogues and other compounds. The true share with any hit is near 0.19%.

CS(=O)(=O)N(CC(=O)Nc1ccc(I)cc1)C1CCCCC1	none (no result: GASC1 inh)
C[C@H](CO)N1C[C@H](C)[C@H](CN(C)C(=O)Nc2ccc(F)cc2)Oc2ncc(Br)cc2C1=O	IDH1 mut inh 34!
COc1ccccc1S(=O)(=O)N[C@H]1CC[C@H](CCNC(=O)C2CCCCC2)O[C@@H]1CO	none
COc1cc(-c2nc3ccccc3s2)cc(Br)c1OCC(=O)O	none (no result: GASC1 inh)
CN(C)c1ccc2c(c1)[C@H]1C[C@@H](CC(=O)NCc3ccccc3)O[C@@H](CO)[C@H]1O2	GASC1 inh 40
COC(=O)C[C@@H]1C[C@@H]2c3cc(N(C)C)ccc3O[C@@H]2[C@H](CO)O1	none (no result: GASC1 inh)
CN1C(=O)C(O)(CC(=O)c2ccco2)c2cc(Cl)ccc21 (configuration not stated)	none (no result: GASC1 inh)
C[C@@H]1CN([C@H](C)CO)C(=O)c2cc(C#Cc3ccncc3)cnc2O[C@@H]1CN(C)Cc1ccncc1	none (no result: IDH1 mut inh)
CC(C)CC#Cc1ccc2c(c1)O[C@@H](CN(C)C(=O)Cc1ccncc1)[C@@H](C)CN([C@H](C)CO)S2(=O)=O	none
COc1cc(C)c(Br)cc1S(=O)(=O)NCC1CCCO1 (configuration not stated)	none (no result: GASC1 inh)
C[C@H]1CN([C@@H](C)CO)S(=O)(=O)c2ccc(Br)cc2O[C@@H]1CN(C)Cc1ccncc1	none
CCNC(=O)[C@@H]1[C@@H](CO)[C@@H]2Cn3c(ccc(-c4cccnc4)c3=O)[C@@H]2N1Cc1ccccc1	none (no result: IDH1 mut inh)
CCCC#Cc1ccc2c(c1)O[C@@H](CN(C)C)[C@@H](C)CN([C@H](C)CO)S2(=O)=O	GASC1 inh 53, IDH1 mut inh 59
COC(=O)c1c(NC(=S)NCc2ccccn2)sc2c1CCC2	none (no result: GASC1 inh)
CCCC#Cc1ccc2c(c1)O[C@@H](CN(C)Cc1cncnc1)[C@@H](C)CN([C@H](C)CO)S2(=O)=O	none
CN(C)c1ccc2c(c1)[C@@H]1C[C@@H](CC(=O)NCc3ccc(-c4ccccc4)cc3)O[C@@H](CO)[C@@H]1O2	none (no result: IDH1 mut inh)
CC(C)CC#Cc1ccc2c(c1)O[C@H](CN(C)C(=O)Cc1ccncc1)[C@@H](C)CN([C@H](C)CO)S2(=O)=O	none
CN([NH2+][O-])c1cc(O)ccc1O	IDH1 mut inh 69 (no result: GASC1 inh)
O=c1c2ccccc2nc(CSc2nnc(-c3ccco3)n2-c2ccccc2)n1-c1ccccc1Cl	none (no result: GASC1 inh)
Cc1ccc(S(=O)(=O)N(C)C[C@@H]2Oc3ncc(-c4ccncc4)cc3C(=O)N([C@@H](C)CO)C[C@H]2C)cc1	GASC1 inh 39
CC(C)C[C@H](NC(=O)[C@@H](O)[C@H](N)Cc1ccccc1)C(=O)O	none (no result: GASC1 inh)
COc1ccccc1C(=O)N(Cc1nnc2c3ccccc3c(C)nn12)c1ccccc1	none (no result: GASC1 inh)
C/C=C/c1ccc2c(c1)O[C@H](CN(C)CCC)[C@H](C)CN([C@H](C)CO)S2(=O)=O	GASC1 inh 43, IDH1 mut inh 84
CSc1cccc(NC(=O)Cn2cc(Br)c([N+](=O)[O-])n2)c1	none (no result: GASC1 inh)
O=C(CSc1nc2ccc([N+](=O)[O-])cc2s1)Nc1ccc(Br)cc1Cl	none (no result: GASC1 inh)
CC(C)CC#Cc1ccc2c(c1)O[C@H](CN(C)C(=O)Cc1cccnc1)[C@@H](C)CN([C@@H](C)CO)S2(=O)=O	IDH1 mut inh 54
COc1ccc(CN(C)C[C@@H]2OCCCC[C@@H](C)Oc3ccc(NC(=O)NC(C)C)cc3C(=O)N([C@H](C)CO)C[C@H]2C)cc1	GASC1 inh inconclusive, IDH1 mut inh 68
CCCC#Cc1ccc2c(c1)O[C@@H](CN(C)S(C)(=O)=O)[C@@H](C)CN([C@H](C)CO)S2(=O)=O	GASC1 inh 41
CC(C)c1ccc(OCC(=O)Nc2cccc3ncccc23)cc1	none (no result: GASC1 inh)
CCn1c(SCC(=O)Nc2ccc(Cl)c(Cl)c2)nnc1-c1ccc(Br)cc1	none (no result: GASC1 inh)
COc1ccc(CN(C)C[C@H]2OCCCC[C@@H](C)Oc3ccc(NC(=O)NC(C)C)cc3C(=O)N([C@@H](C)CO)C[C@@H]2C)cc1	none (no result: IDH1 mut inh)
COc1cc(NC(=O)CCN2C(=O)c3ccccc3C2=O)cc(OC)c1	none (no result: GASC1 inh)
COc1ccccc1-c1ccc2c(c1)O[C@@H](CN(C)C(=O)c1ccncc1)[C@H](C)CN([C@@H](C)CO)S2(=O)=O	GASC1 inh 32, IDH1 mut inh 36
COc1ccc(NC(=O)N(C)C[C@@H]2Oc3cc(-c4ccncc4)ccc3S(=O)(=O)N([C@H](C)CO)C[C@@H]2C)cc1	GASC1 inh 36.9, IDH1 mut inh 71.3
COc1cccc(-c2ccc3c(c2)O[C@@H](CN(C)Cc2ccncc2)[C@@H](C)CN([C@H](C)CO)S3(=O)=O)c1	GASC1 inh 42
O=S(=O)(N[C@@H]1CC[C@@H](CCn2cc(Cc3ccccc3)nn2)O[C@H]1CO)c1ccccc1F	none
CN(C)c1ccc2c(c1)[C@@H]1C[C@H](CC(=O)NCc3ccc(-c4ccccc4)cc3)O[C@@H](CO)[C@@H]1O2	none
Cn1c(SCC(=O)Nc2ccc(Br)cc2Cl)nnc1-c1cccc([N+](=O)[O-])c1	none (no result: GASC1 inh)
COc1ccc(C)cc1NC(=O)C1CCCN(S(=O)(=O)c2ccc(C)cc2)C1 (configuration not stated)	none (no result: GASC1 inh)
O=C(/C=C/c1ccccc1)Nc1nnc(CSCc2ccccc2F)s1	none (no result: GASC1 inh)
CC1(C)COC(/C=C(\N)c2ccc(Br)cc2)=N1	none (no result: GASC1 inh)
COc1ccc(C2OCC3C(c4cc(OC)c5c(c4)OCO5)OCC23)cc1OC (configuration not stated)	none (no result: GASC1 inh)
Cc1ccc(Cl)cc1NC(=O)C(C)n1nc(C)c([N+](=O)[O-])c1C (configuration not stated)	none (no result: GASC1 inh)
C/C(=C\Cc1c(O[C@@H]2O[C@H](CO)[C@@H](O)[C@H](O)[C@H]2O)ccc2ccc(=O)oc12)CO	none (no result: GASC1 inh)
C=CCn1c(-c2ccccc2)nn(CCC#N)c1=S	none (no result: GASC1 inh)
C/C=C/c1ccc2c(c1)O[C@@H](CN(C)CCC)[C@@H](C)CN([C@H](C)CO)S2(=O)=O	GASC1 inh 38, IDH1 mut inh 53
CC(C)CC#Cc1ccc2c(c1)O[C@@H](CN(C)C(=O)Cc1cccnc1)[C@@H](C)CN([C@@H](C)CO)S2(=O)=O	none
COc1cc(NC(=O)CSc2nnc(-c3ccncc3)n2C)cc(OC)c1	none (no result: GASC1 inh)
O=C(C[C@@H]1C[C@H]2c3cc(NC(=O)NC4CCCCC4)ccc3O[C@H]2[C@H](CO)O1)NCc1ccccn1	GASC1 inh 88, IDH1 mut inh 102
C[C@@H]1CN([C@@H](C)CO)C(=O)c2cc(Br)cnc2O[C@@H]1CN(C)C(=O)Nc1ccc(F)cc1	none
CC(C)C#Cc1ccc2c(c1)O[C@@H](CN(C)C)[C@@H](C)CN([C@@H](C)CO)S2(=O)=O	none
CC(C)CC#Cc1ccc2c(c1)O[C@H](CN(C)C(=O)Cc1cccnc1)[C@H](C)CN([C@H](C)CO)S2(=O)=O	IDH1 mut inh 52
COc1ccc(C)cc1N(CC(=O)Nc1ccc(Br)c(C)c1)S(C)(=O)=O	none (no result: GASC1 inh)
CCCNC(=O)C[C@@H]1C[C@H]2c3cc(N(C)C)ccc3O[C@H]2[C@@H](CO)O1	GASC1 inh 28
Cc1ccc([N+](=O)[O-])cc1NC(=O)C1CCCN(S(=O)(=O)c2ccc(Cl)cc2)C1 (configuration not stated)	none (no result: GASC1 inh)
Cc1ccc(-n2c(C)nnc2SCC(=O)Nc2ccc(Br)c(C)c2)cc1C	none (no result: GASC1 inh)
O=S(c1ccccc1)c1ccc2nnnn2n1 (configuration not stated)	IDH1 mut inh 62.4 (no result: GASC1 inh)
COC(=O)COc1cccc(NC(=O)c2ccc(-c3ccccc3)cc2)c1	none (no result: GASC1 inh)
CC(=O)N(C)C[C@H]1Oc2ncc(-c3ccc(C#N)cc3)cc2C(=O)N([C@H](C)CO)C[C@@H]1C	GASC1 inh 32.0

Screening data: PubChem, Broad Institute
